Published values pooled from the literature.
Each line is one published result; the experiments were not run side by side.
Sample: plasma

With `COc1ccc([C@@H]2CN(C(=O)[C@@H](O)CO)C[C@@]2(C)[C@@H](C)O)cc1OC1CN(c2ccc(C)cn2)C1` the AUC(0-inf) was 9000 ng·h/mL (human; oral; 40 mg; single dose, healthy volunteers).
`CO[C@H]1CC[C@H](N2C(=O)CNc3ncc(-c4ccc(C(C)(C)O)nc4)nc32)CC1` has an AUC(0-inf) of 1230 ng·h/mL (human; oral; 30 mg; patients).
`O=C(/C=C/c1cccc(S(=O)(=O)Nc2ccccc2)c1)NO` has an AUC(0-inf) of 55200 ng·h/mL (human; intravenous; 1800 mg/m²; patients).
With `Cn1cc(-c2ccc(S(=O)(=O)[C@@H]3C[C@@H](C(=O)NC4(C#N)CC4)N(C(=O)C4(C(F)(F)F)CC4)C3)c(C(F)(F)F)c2)cn1` the AUC(0-inf) was 44.9 ng·h/mL (human; oral; 1 mg; single dose, fasted, healthy volunteers).
`CC(C)(Sc1ccncc1-c1ccc(C#N)c2ccccc12)C(=O)O` gave an AUC(0-inf) of 415 ng·h/mL (male human; oral; 20 mg; single dose, fed, healthy volunteers).
`CN(C)CCCNC(=O)/C(=C/CCCCC(=O)NO)COc1cccc2ccccc12` has an AUC(0-inf) of 72600 ng·h/mL (human; intravenous; 312.5 mg/m²; single dose).
`CC(C)(O)c1ccccc1-c1ccc2[nH]c(/C=C/c3ccc(C(F)(F)F)cc3)nc2c1` has an AUC(0-inf) of 876 ng·h/mL (male human; oral; 5 mg; single dose, fasted).
`C[C@@]1(c2cc(NC(=O)c3ccc(C#N)cn3)ccc2F)C=CSC(N)=N1` gave an AUC(0-inf) of 8950 ng·h/mL (human; oral; 90 mg; single dose).
`CC(C)n1cc(C#N)c2cc(-n3cc(C(=O)O)cn3)ccc21` has an AUC(0-inf) of 7120 ng·h/mL (human; oral; 50 mg; single dose, fasted, healthy volunteers).
`O=C(Nc1c(Cl)cncc1Cl)c1ccc(OC(F)F)c(OCC2CC2)c1` has an AUC(0-inf) of 48.7 ng·h/mL (human; oral; 0.375 mg; single dose, fasted).
For `COc1ccc(-n2nc(C(N)=O)c3c2C(=O)N(c2ccc(N4CCCCC4=O)cc2)CC3)cc1`, the AUC(0-inf) was 1630 ng·h/mL (male human; oral; 10 mg; single dose).
`CS(=O)(=O)CCC#N` gave an AUC(0-inf) of 77000 ng·h/mL (human; oral; 100 mg; single dose, fasted).
With `CCc1nc2c(C)cc(N3CCN(CC(=O)N4CC(O)C4)CC3)cn2c1N(C)c1nc(-c2ccc(F)cc2)c(C#N)s1` the AUC(0-inf) was 14900 ng·h/mL (human; oral; 300 mg; single dose, fed, healthy volunteers).
